Bioassay records as filed in PubChem BioAssay.
PGC1a acetyl inh = lowers PGC1a acetylation signal in U2OS cells; AlphaScreen anti-acetyl-lysine; with virally co-expressed GCN5 acetyltransferase; inhibition, % at 15.6 µM; actives 0.17% (n = 350,000); AID 651687;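 active = every replicate shows inhibition of at least 40%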;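 also: 0% = neutral control wells and 100% = positive control wells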
rRNA inh HTS = selective bacterial rRNA inhibition in E. coli. E. coli WT GFP vs humanized-ribosome RFP mutants, fluorescence, 24 h; hits give low values; DMSO median 0, no signal -100. GFP signal change (wild-type ribosome), % (concentration not given with the values). actives 1.6% (n = 350,000). AID 720706;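 active = significant combined selectivity score with lowered wild-type GFP, culture density cut under 30%, mutant RFP and density less affected; inactive = any of these conditions unmet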
FGF22 binding = shifts melting point of recombinant human FGF22; Q9HCT0; recombinant FGF22 thermal shift, SYPRO orange fluorescence; percent of sucrose octasulfate shift, DMSO zero; activity (Tm shift, normalised), % at 9.99 µM; actives 1.5% (n = 340,000);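 active = mean Tm shift, scaled 0 neutral to 100 positive control, at about 1.3% or above, every replicate too, limit read from the data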
Target sequence (Q9HCT0 whole entry, looked up): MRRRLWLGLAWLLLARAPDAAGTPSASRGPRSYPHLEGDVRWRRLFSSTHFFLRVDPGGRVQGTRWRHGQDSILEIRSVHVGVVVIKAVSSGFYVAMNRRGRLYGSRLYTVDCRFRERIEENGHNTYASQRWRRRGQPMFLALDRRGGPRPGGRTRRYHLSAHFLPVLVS
Vif imaging = inhibitors of HIV Vif; HEK293T cells, Vif self-association by quenched fluorescence, imaging, 24 h; inhibition, % at 7.49 µM; actives 0.35% (n = 340,000); in the data active = inhibition above about 50%, passing the limit was not always enough
Cneo AK release = causes C. neoformans cell lysis; adenylate kinase release luminescence, 4 h; normalised: neutral wells 0, clomiphene wells 100; lysis activity, % at 15 µM; actives 0.2% (n = 360,000);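 active = mean lysis activity across replicates of at least 80%, whatever share of replicates individually reach that level; inactive = mean lysis activity below 80%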
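Test system: log-phase Cryptococcus neoformans yeast cells; Quantity: yeast cell density of 5 × 10^6 cells/mL; Buffer or medium: YPD; Doses: single compound concentration per well; Timing: 4 h at 37 °C static, read 1 h later; Measured by: AK luminescence; Read-out basis: lysis from increased AK signal; Control set: Clomiphene as positive control.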
PglD inh = inhibitors of Campylobacter jejuni PglD acetyltransferase; actives 0.098% (n = 360,000); inhibition, % at 12.5 µM; purified PglD enzyme, DTNB colorimetric CoA detection; in the data active = inhibition above about 16%, passing the limit was not always enough
Active calls of the source: *; . = no result shown. Only some compounds are listed: those with a hit (about 2.9% of all), similar ones and a draw of the others.

SMILES	PGC1a acetyl inh	rRNA inh HTS	FGF22 binding	Vif imaging	Cneo AK release	PglD inh
C[C@@H]1CCCCO[C@@H](CN(C)Cc2ccncc2)[C@@H](C)CN([C@H](C)CO)C(=O)c2cc(NC(=O)c3ccncc3)ccc2O1	6	0	1	.	93*	1
CC(C)(C)c1ccc(COC(=O)Nc2ccc(F)cc2)cc1	.	5	0	0	.	.
O=C(O)/C=C/c1ccc(S(=O)(=O)Nc2ccc(OCc3ccccc3)cc2)cc1	-2	-24*	0	-2	0	3
Fc1cc(Br)ccc1NC(=S)NCCc1ccccc1	.	-50*	1.8*	0	.	.
COc1ccc2c3c(n(C)c2c1)[C@H](CO)N(C(=O)Nc1c(C)noc1C)CC31CCN(CC2CC2)CC1	-11	6	0	.	.	.
CO[C@@H](CN(C)S(=O)(=O)c1ccc(C)cc1)[C@H](C)CN(Cc1ccccc1Cl)[C@@H](C)CO	-14	-5	0	.	8	-3
O=C(Cc1ccc(-c2ccccc2)cc1)NCc1ccccc1	-1	.	.	54*	0	-3
CCOC(=O)c1c(C)[nH]c(C(=O)COC(=O)COc2ccc(OC)cc2)c1C	.	9	44*	28	.	.
O=[N+]([O-])c1ccc(Cl)c(S(=O)(=O)Nc2ccc(-c3ccc(N4CCOCC4)nn3)cc2)c1	.	2	0	3	0	-2
CC(=O)Nc1ccc(NC(=O)C(C)OC(=O)C23CC4CC(CC(Cl)(C4)C2)C3)cc1 (stereo not given)	8	-26*	0	-5	-1	-1
O=C1C=C(c2c(O)ccc3ccccc23)c2ccccc2C1=O	54*	-34	0	-3	.	.
CC(C)N1CCC(N2CCN(C3CCCCCC3)CC2CCO)CC1 (stereo not given)	.	8	43*	8	.	.
CCCCNc1c(-c2ccc(OC)c(Sc3ccc(OC)cc3)c2)nc2ccccn12	-11	-22	.	-1	0	3
S=C(NCc1cccnc1)Nc1ccc(Oc2ccc(Cl)cc2)cc1	0	-26*	0	3	0	-6
C[C@@H]1CCCCO[C@@H](CN(C)C(=O)c2ccccc2)[C@H](C)CN([C@@H](C)CO)C(=O)c2cc(NC(=O)c3ccccc3)ccc2O1	-4	-21*	0	.	-1	1
C[C@@H]1CN([C@@H](C)CO)C(=O)c2cc(C#Cc3ccccc3F)cnc2O[C@H]1CN(C)C(=O)C1CCC1	11	0	0	.	.	.
CSc1n[nH]c(NC(=O)c2c(-c3c(Cl)cccc3Cl)noc2C)n1	65*	.	0	3	.	.
O=C(/C=C/c1cccs1)c1ccc(NC(=O)c2cccc(Br)c2)cc1	48*	.	.	-4	-1	.
N=c1sccn1CC(=O)Nc1ccc(SC(F)F)cc1	-4	.	43*	11	1	-1
C[C@H]1CCCCO[C@H](CN(C)S(=O)(=O)c2cn(C)cn2)[C@@H](C)CN([C@@H](C)CO)C(=O)c2cc(NC(=O)Nc3ccccc3)ccc2O1	1	-1	0	.	0	-3
CC(=O)N(C)C[C@@H]1Oc2ncc(C#Cc3cccnc3)cc2C(=O)N([C@@H](C)CO)C[C@@H]1C	.	5	.	.	.	.
COc1ccc(CN(Cc2cccn2C)S(=O)(=O)c2ccccc2)cc1	74*	-7	0	-7	.	.
O=C(CSc1nnc2ccccn12)c1ccc(Cl)cc1	9	-5	43*	21	0	-2
Cc1cc(C(=O)NCC(=O)OCC(=O)NCCc2ccccc2)ccc1[N+](=O)[O-]	4	7	44*	-7	.	.
CCc1ccc2c(c1)NC(=O)C2(C)Cc1ccc(F)cc1 (stereo not given)	.	-32	0	0	-1	0
SMILES	PGC1a acetyl inh	rRNA inh HTS	FGF22 binding	Vif imaging	Cneo AK release	PglD inh
CC(C)NC1(C#N)CCN(Cc2ccccc2)CC1	12	13	43*	-1	0	-6
COc1ccc(NC(=O)Nc2cccc3c2O[C@H](CN(C)S(=O)(=O)c2ccc(Cl)cc2)[C@H](C)CN([C@@H](C)CO)C3=O)cc1	-1	-23*	0	.	-8	0
Cc1cnc(N)nc1-c1ccccc1	5	5	43*	.	2	-2
CC=Cc1ccc2n(c1=O)C[C@@H]1[C@@H](CO)[C@H](C(=O)NCCc3cn(C)cn3)N(C(=O)C3CCC3)[C@H]21 (mixture of isomers)	.	3	0	.	-4	-4
COc1ccccc1NC(=O)C1=C(C)NC(=O)NC1c1cccs1 (stereo not given)	-9	6	0	2	.	.
C[C@@H]1CN([C@H](C)CO)C(=O)c2cc(NC(=O)Nc3ccccc3)ccc2O[C@@H](C)CCCCO[C@H]1CN(C)S(=O)(=O)c1cn(C)cn1	10	-3	0	.	-3	2
O=C(Nc1nc2ccccc2s1)c1cccc(N2C(=O)CCC2=O)c1	.	-5	0	1	-3	-2
CCCNC(=O)[C@@H]1[C@@H](CO)[C@@H]2Cn3c(ccc(C4=CCCCC4)c3=O)[C@H]1N2Cc1cocn1	.	3	0	.	53	0
Cc1ccccc1Nc1ccc2nonc2c1[N+](=O)[O-]	5	8	0	6	1	-5
COc1cc(NC(=S)N2CCN(CCO)CC2)c(OC)cc1Cl	2	9	.	-3	-3	-5
COc1ccc(CCN2C(=O)c3cccnc3C2=O)cc1OC	-1	.	.	56*	-2	-3
Cc1ccccc1-c1cnc2c(c1)C(=O)N([C@@H](C)CO)C[C@@H](C)[C@H](CN(C)CC1CCOCC1)O2	-6	-2	0	.	46	-2
Cc1cc(N)n(-c2ccc(C(=O)O)cc2)n1	4	12	43*	41	1	1
S=C(Nc1ccc2nsnc2c1)NC1CCCCC1	.	-44*	0	2	.	.
O=C(O)c1cc(S(=O)(=O)Nc2ccccc2Cc2ccccc2)ccc1Cl	.	-6	0	-4	-3	-4
CC(=NNC(=O)c1ccncc1)c1ccccc1O	14	-30*	0	-2	0	-6
Cc1cc(C)c(C(=O)CN2C(=O)NC3(CCC(C)CC3)C2=O)cc1C (stereo not given)	0	13	1	2	-3	-20
CNC(=O)C[C@H]1CC[C@H]2[C@@H](COc3ccc(NC(=O)Nc4ccccc4)cc3C(=O)N2C)O1	5	1	0	.	110*	1
CN1C(=O)c2cc(NC(=O)c3ccccc3)ccc2OC[C@@H]2O[C@H](CC(=O)NC3CCCC3)CC[C@H]21	3	0	0	.	-1	-2
O=C(NCCc1ccccc1)[C@@H]1[C@@H](CO)[C@@H]2Cn3c(cccc3=O)[C@H]1N2C(=O)C1CCC1	.	2	-1	.	102*	-1
Cc1cccc(NC(=S)NNC(=O)c2ccc(O)cc2O)c1C	16	5	2.3*	-23	-4	-11
C(=NN=C(NN=Cc1cccs1)NN=Cc1cccs1)c1cccs1	-12	-23	43*	2	36	-7
CC(Oc1ccccc1)C(=O)Nc1nnc(S(=O)(=O)Nc2ccccc2)s1 (stereo not given)	0	-13*	0	4	-1	2
